Measurements: ChEMBL document CHEMBL1147862, “Studies on synthesis and pharmacological activities of 3,6-disubstituted-1,2,4-triazolo[3,4-b]-1,3,4-thiadiazoles and their dihydro analogues” (2007)

Legend:
Assay type in all cases: functional
[1] = tested on: Escherichia coli; experiment: Antibacterial activity against Escherichia coli at 20 ug/ml by agar plate diffusion technique; conditions: read-out: IZ
[2] = tested on: Bacillus subtilis; experiment: Antibacterial activity against Bacillus subtilis at 20 ug/ml by agar plate diffusion technique; conditions: read-out: IZ
[3] = tested on: Bacillus subtilis; experiment: Antibacterial activity against Bacillus subtilis at 10 ug/ml by agar plate diffusion technique; conditions: read-out: IZ
[4] = tested on: Rattus norvegicus; experiment: Antiinflammatory activity in Wistar Albino rat assessed as inhibition of carrageenan-induced paw oedema at 20 mg/kg after 1 hr relative to control
Summary of the method: (§1)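 Wistar albino rats, 150–200 g, six per group, dosed orally with a 20 mg/kg suspension; control gets 0.1 ml 1% gum acacia. After 30 min, 0.1 ml 1% carrageenan in saline is injected subplantar into the right hind paw. Paw volume is read by plethysmograph at 0–4 h. Inhibition = 100(1 − Vtest/Vcontrol) on mean volume increase.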

[5] = tested on: Staphylococcus aureus; experiment: Antibacterial activity against Staphylococcus aureus at 10 ug/ml by agar plate diffusion technique; conditions: read-out: IZ
[6] = tested on: Candida albicans; experiment: Antifungal activity against Candida albicans at 30 ug/ml by paper disc method; conditions: read-out: IZ
[7] = tested on: Bacillus subtilis; experiment: Antibacterial activity against Bacillus subtilis at 30 ug/ml by agar plate diffusion technique; conditions: read-out: IZ
[8] = tested on: Aspergillus niger; experiment: Antifungal activity against Aspergillus niger at 30 ug/ml by paper disc method; conditions: read-out: IZ
[9] = tested on: Aspergillus niger; experiment: Antifungal activity against Aspergillus niger at 10 ug/ml by paper disc method; conditions: read-out: IZ
[10] = tested on: Pseudomonas aeruginosa; experiment: Antibacterial activity against Pseudomonas aeruginosa at 20 ug/ml by agar plate diffusion technique; conditions: read-out: IZ
[11] = tested on: Escherichia coli; experiment: Antibacterial activity against Escherichia coli at 10 ug/ml by agar plate diffusion technique; conditions: read-out: IZ
[12] = tested on: Mus musculus; experiment: Analgesic activity in Swiss mouse assessed as increase in reaction time at 20 mg/kg, po after 60 mins by Eddy's hot plate technique
Summary of the method: (§2)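 Swiss mice of either sex, 25–35 g, placed one at a time on a hot plate held at 55 °C. End point is paw licking or jumping, whichever comes first, with a 15 s cut-off to avoid paw injury. Reaction time is recorded and reported as percent increase in reaction time.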

[13] = tested on: Staphylococcus aureus; experiment: Antibacterial activity against Staphylococcus aureus at 30 ug/ml by agar plate diffusion technique; conditions: read-out: IZ
[14] = tested on: Escherichia coli; experiment: Antibacterial activity against Escherichia coli at 30 ug/ml by agar plate diffusion technique; conditions: read-out: IZ
[15] = tested on: Aspergillus niger; experiment: Antifungal activity against Aspergillus niger at 20 ug/ml by paper disc method; conditions: read-out: IZ
[16] = tested on: Rattus norvegicus; experiment: Antiinflammatory activity in Wistar Albino rat assessed as inhibition of carrageenan-induced paw oedema at 20 mg/kg after 4 hrs relative to control; summary of the method: as §1
[17] = tested on: Rattus norvegicus; experiment: Antiinflammatory activity in Wistar Albino rat assessed as inhibition of carrageenan-induced paw oedema at 20 mg/kg after 3 hrs relative to control; summary of the method: as §1
[18] = tested on: Pseudomonas aeruginosa; experiment: Antibacterial activity against Pseudomonas aeruginosa at 30 ug/ml by agar plate diffusion technique; conditions: read-out: IZ
[19] = tested on: Mus musculus; experiment: Analgesic activity in Swiss mouse assessed as increase in reaction time at 20 mg/kg, po after 30 mins by Eddy's hot plate technique; summary of the method: as §2
[20] = tested on: Mus musculus; experiment: Analgesic activity in Swiss mouse assessed as increase in reaction time at 20 mg/kg, po after 90 mins by Eddy's hot plate technique; summary of the method: as §2
[21] = tested on: Staphylococcus aureus; experiment: Antibacterial activity against Staphylococcus aureus at 20 ug/ml by agar plate diffusion technique; conditions: read-out: IZ
[22] = tested on: Candida albicans; experiment: Antifungal activity against Candida albicans at 20 ug/ml by paper disc method; conditions: read-out: IZ
[23] = tested on: Pseudomonas aeruginosa; experiment: Antibacterial activity against Pseudomonas aeruginosa at 10 ug/ml by agar plate diffusion technique; conditions: read-out: IZ
[24] = tested on: Candida albicans; experiment: Antifungal activity against Candida albicans at 10 ug/ml by paper disc method; conditions: read-out: IZ
[25] = tested on: Rattus norvegicus; experiment: Antiinflammatory activity in Wistar Albino rat assessed as inhibition of carrageenan-induced paw oedema at 20 mg/kg after 2 hrs relative to control; summary of the method: as §1

| Compound | zone of inhibition at 20 µg/mL [1] | zone of inhibition at 20 µg/mL [2] | zone of inhibition at 10 µg/mL [3] | inhibition in vivo at 20 mg/kg [4] | zone of inhibition at 10 µg/mL [5] | zone of inhibition at 30 µg/mL [6] | zone of inhibition at 30 µg/mL [7] | zone of inhibition at 30 µg/mL [8] | zone of inhibition at 10 µg/mL [9] | zone of inhibition at 20 µg/mL [10] | zone of inhibition at 10 µg/mL [11] | Activity [12] | zone of inhibition at 30 µg/mL [13] | zone of inhibition at 30 µg/mL [14] | zone of inhibition at 20 µg/mL [15] | inhibition in vivo at 20 mg/kg [16] | inhibition in vivo at 20 mg/kg [17] | zone of inhibition at 30 µg/mL [18] | Activity [19] | Activity [20] | also measured |
| --- | --- | --- | --- | --- | --- | --- | --- | --- | --- | --- | --- | --- | --- | --- | --- | --- | --- | --- | --- | --- | --- |
| Cc1occc1-c1nnc2n1NC(c1ccco1)S2 (stereo not given) | 8.04 mm | 10.7 mm | 5.33 mm | 16.4% | 6.67 mm | 14.8 mm | 11.3 mm | 14.2 mm | 5.21 mm | 12.3 mm | 4.82 mm | 15.18% | 13.3 mm | 15.2 mm | 8.12 mm | 25.9% | 24.1% | 17.7 mm | 5.68% | 26.14% | zone of inhibition at 20 µg/mL [21]: 12.3 mm; zone of inhibition at 20 µg/mL [22]: 11 mm; zone of inhibition at 10 µg/mL [23]: 6.67 mm; zone of inhibition at 10 µg/mL [24]: 5.41 mm; inhibition in vivo at 20 mg/kg [25]: 21.6% |
| COc1ccc(Cl)c(-c2nnc3n2NC(c2ccc([N+](=O)[O-])o2)S3)c1 (stereo not given) | 10.1 mm | 8.71 mm | 5.12 mm | 15.6% | 5.2 mm | 15.2 mm | 13.6 mm | 14.5 mm | 5.32 mm | 7.36 mm | 5.21 mm | 14.1% | 14.2 mm | 15.1 mm | 9.72 mm | 24.2% | 21.7% | 13.2 mm | 5.71% | 23.45% | zone of inhibition at 20 µg/mL [21]: 8.82 mm; zone of inhibition at 20 µg/mL [22]: 11.3 mm; zone of inhibition at 10 µg/mL [23]: 4.88 mm; zone of inhibition at 10 µg/mL [24]: 5.58 mm; inhibition in vivo at 20 mg/kg [25]: 18.5% |
| Cc1occc1-c1nnc2sc(Cc3c[nH]c4ccccc34)nn12 | 9.18 mm | 8.75 mm | 5.67 mm | 16% | 5.12 mm | 12.7 mm | 13.8 mm | 13.2 mm | 5.6 mm | 8.9 mm | 5.78 mm | 22.22% | 13.5 mm | 13.6 mm | 8.74 mm | 30% | 26.5% | 13.5 mm | 6.66% | 35.33% | zone of inhibition at 20 µg/mL [21]: 8.19 mm; zone of inhibition at 20 µg/mL [22]: 9.3 mm; zone of inhibition at 10 µg/mL [23]: 4.85 mm; zone of inhibition at 10 µg/mL [24]: 5.38 mm; inhibition in vivo at 20 mg/kg [25]: 21.5% |
| COc1ccc(Cl)c(-c2nnc3n2NC(c2ccco2)S3)c1 (stereo not given) | 7.39 mm | 7.68 mm | 4.39 mm | 13.9% | 4.82 mm | 14.8 mm | 13.6 mm | 13.1 mm | 5.16 mm | 8.95 mm | 4.12 mm | 12.55% | 14.1 mm | 14.4 mm | 7.13 mm | 25.6% | 23.1% | 14.2 mm | 6.24% | 23.89% | zone of inhibition at 20 µg/mL [21]: 8.61 mm; zone of inhibition at 20 µg/mL [22]: 10.3 mm; zone of inhibition at 10 µg/mL [23]: 4.82 mm; zone of inhibition at 10 µg/mL [24]: 5.19 mm; inhibition in vivo at 20 mg/kg [25]: 18.7% |
| COc1ccc(Cc2nnc3n2NC(c2ccco2)S3)cc1OC (stereo not given) | 7.49 mm | 6.65 mm | 3.8 mm | 12% | 3.7 mm | 14.7 mm | 12.2 mm | 12.3 mm | 4.8 mm | 7.11 mm | 4.29 mm | 17.26% | 11.8 mm | 14.2 mm | 6.96 mm | 24.6% | 21.1% | 12.7 mm | 5.36% | 25.11% | zone of inhibition at 20 µg/mL [21]: 7.31 mm; zone of inhibition at 20 µg/mL [22]: 10.4 mm; zone of inhibition at 10 µg/mL [23]: 3.73 mm; zone of inhibition at 10 µg/mL [24]: 5.48 mm; inhibition in vivo at 20 mg/kg [25]: 17.5% |
| COc1ccc(Cc2nnc3n2NC(c2ccc([N+](=O)[O-])o2)S3)cc1OC (stereo not given) | 10 mm | 8.49 mm | 4.92 mm | 14.5% | 5.1 mm | 14.8 mm | 13.5 mm | 14.3 mm | 5.21 mm | 7.88 mm | 5.16 mm | 10.3% | 14 mm | 15 mm | 9.64 mm | 23.7% | 21.4% | 13.1 mm | 2.83% | 22.66% | zone of inhibition at 20 µg/mL [21]: 8.37 mm; zone of inhibition at 20 µg/mL [22]: 10.9 mm; zone of inhibition at 10 µg/mL [23]: 4.42 mm; zone of inhibition at 10 µg/mL [24]: 5.43 mm; inhibition in vivo at 20 mg/kg [25]: 17.6% |
